A short description of data set [1]: Selectivity ratio of Ki for alpha4beta2 nAChR (unknown origin) to Ki for rat cortical membrane alpha7 nAChR.
In data set [2] the target is T1, Neuronal acetylcholine receptor subunit alpha-7 (Rattus norvegicus, UniProt Q05941). Put plainly: Displacement of [125I]alpha-bungarotoxin from rat cortical membrane alpha7-nAChR after 150 mins by gamma-counting analysis.
For data set [3], the target named is T1, Neuronal acetylcholine receptor subunit alpha-7. In words: Displacement of [3H]MLA from rat alpha7 nAChR.
Data set [4] is described as follows: Ratio of drug uptake in cortex to cerebellum in mouse. The format is ADME, organism-based. To be noted: in vivo.
In data set [5] the test system is Nucleic Acid. In words: Ratio of drug uptake in cortex to cerebellum in CD-1 mouse at 0.67 MBq after 5 to 120 mins. The format is ADME. The note with it: in vivo.
Data set [6] has as its target Neuronal acetylcholine receptor subunit alpha-7 (Homo sapiens, UniProt P36544). In words: Binding affinity to alpha7 nAChR (unknown origin).
In data set [7] the target is T1, Neuronal acetylcholine receptor subunit alpha-7. In words: Binding affinity to rat brain alpha7 nAChR.
The nature of data set [8]: Selectivity ratio of Ki for human 5HT3 receptor to Ki for rat cortical membrane alpha7 nAChR.
Data set [9] deals with Hippocampus. Put plainly: Drug uptake in CD-1 mouse hippocampus at 0.07 mCi, iv after 90 mins in presence of 3-(1,4-Diazabicyclo[3.2.2]nonan-4-yl)dibenzo[b,d]-thiophene 5,5-dioxide. The data set is classed as ADME, organism-based. The note with it: in vivo, 1.5 h.
The test system of data set [10] is Cerebellum. In words: Drug uptake in CD-1 mouse cerebellum at 0.07 mCi, iv after 90 mins in presence of 3-(1,4-Diazabicyclo[3.2.2]nonan-4-yl)dibenzo[b,d]-thiophene 5,5-dioxide. The data set is classed as ADME, organism-based. The note with it: in vivo, 1.5 h.
The subject of data set [11] is Nucleic Acid. Put plainly: Ratio of drug uptake from cortex to cerebellum in CD-1 mouse after 90 mins. The note with it: 1.5 h. The data set is classed as ADME, tissue-based.
In data set [12] the test system is Mus musculus. In words: Toxicity in CD-1 mouse assessed as change in behavioral activity at 0.07 mCi, iv after 90 mins in presence of 7-(1,4-Diazabicyclo[3.2.2]nonan-4-yl)-2-fluorodibenzo[b,d]-thiophene 5,5-Dioxide. The format is organism-based. The note with it: in vivo, 1.5 h. An outline of the steps: (§1)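 CD-1 mice observed for behavioral and locomotor changes during self-blockade studies. [18F]tracer (0.07 mCi, i.v.) was co-injected with the non-radioactive ligand at 0.3 or 0.2 mg/kg i.v., dissolved in saline at pH 5.5. Brains were harvested at 90 min.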

In data set [13] the test system is Thalamus. In words: Drug uptake in CD-1 mouse thalamus at 70 uCi, iv followed by compound washout by gamma-counting analysis. To be noted: in vivo. The data set is classed as ADME, organism-based. The essentials: (§2)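 Male CD-1 mice (25–30 g) given [18F]radioligand i.v. into a lateral tail vein (70 µCi, 8000–12000 mCi/µmol, in 0.2 mL saline). Killed by cervical dislocation at various times, three per time point. Brains dissected on ice; regions weighed and gamma-counted with injectate standards. Result as %ID/g.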

The subject of data set [14] is Brain. Put plainly: Drug uptake in CD-1 mouse other brain regions at 0.07 mCi, iv after 90 mins in presence of 3-(1,4-Diazabicyclo[3.2.2]nonan-4-yl)dibenzo[b,d]-thiophene 5,5-dioxide. The data set is classed as ADME, organism-based. The note with it: in vivo, 1.5 h. An outline of the steps: (§3)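 Male CD-1 mice. [18F]tracer (0.07 mCi, SA 11000 mCi/µmol, i.v.) co-injected with α7 antagonist blocker at 0.001, 0.0045 or 0.014 mg/kg, handled as in the dose-escalation blockade. Brain regions harvested at 90 min and gamma-counted. %ID/g, mean ± SD, n=3; ANOVA versus controls.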

Data set [15] is described as follows: Drug uptake in CD-1 mouse superior and inferior colliculus at 70 uCi, iv followed by compound washout by gamma-counting analysis. The data set is classed as ADME, organism-based. The note with it: in vivo. The essentials:
as §2

Data set [16] deals with Cerebellum. In words: Drug uptake in CD-1 mouse cerebellum at 70 uCi, iv followed by compound washout by gamma-counting analysis. The data set is classed as ADME, organism-based. To be noted: in vivo. The essentials: (§4)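 Male CD-1 mice (25–30 g), three per time point. [18F] radiotracer (70 µCi, SA 8000–12000 mCi/µmol, in 0.2 mL saline) given by tail vein. Killed at several times up to 90 min. Dissected regions weighed and gamma counted against injectate standards, giving %ID/g.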

Data set [17] concerns Cerebellum. Put plainly: Drug uptake in CD-1 mouse cerebellum at 0.07 mCi, iv after 90 mins in presence of 3-(1,4-Diazabicyclo[3.2.2]nonan-4-yl)-6-fluorodibenzo[b,d]thiophene 5,5-Dioxide. The data set is classed as ADME, organism-based. To be noted: in vivo, 1.5 h. The essentials:
(§5)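 Male CD-1 mice, n=3. [18F] radiotracer (70 µCi, 0.2 mL) given i.v. together with unlabeled blocker in saline pH 5.5. Brain regions dissected at 90 min, gamma counted, expressed as %ID/g.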

Data set [18] is described as follows: Drug uptake in CD-1 mouse frontal cortex at 70 uCi, iv followed by compound washout by gamma-counting analysis. The data set is classed as ADME, organism-based. To be noted: in vivo. An outline of the steps:
as §4

The test system of data set [19] is Cerebellum. In words: Drug uptake in CD-1 mouse colliculus at 0.07 mCi, iv after 90 mins relative to drug uptake in CD-1 mouse cerebellum. To be noted: in vivo, 1.5 h. The data set is classed as ADME, organism-based.
The test system of data set [20] is Mus musculus. Put plainly: Toxicity in CD-1 mouse assessed as change in locomotor activity at 0.07 mCi, iv after 90 mins in presence of 7-(1,4-Diazabicyclo[3.2.2]nonan-4-yl)-2-fluorodibenzo[b,d]-thiophene 5,5-Dioxide. The note with it: in vivo, 1.5 h. The format is organism-based. The essentials: as §1
For data set [21], the system named is Cerebellum. In words: Drug uptake in CD-1 mouse cerebellum at 0.07 mCi, iv after 90 mins in presence of 7-(1,4-Diazabicyclo[3.2.2]nonan-4-yl)-2-fluorodibenzo[b,d]-thiophene 5,5-Dioxide. The data set is classed as ADME, organism-based. The note with it: in vivo, 1.5 h. An outline of the steps:
as §5

Data set [22] concerns Striatum. Put plainly: Drug uptake in CD-1 mouse striatum at 70 uCi, iv followed by compound washout by gamma-counting analysis. The note with it: in vivo. The format is ADME, organism-based. An outline of the steps:
as §2

Data set [23] in a line: Drug uptake in CD-1 mouse superior and inferior colliculus at 0.07 mCi, iv after 90 mins in presence of 3-(1,4-Diazabicyclo[3.2.2]nonan-4-yl)dibenzo[b,d]-thiophene 5,5-dioxide. The format is ADME, organism-based. To be noted: in vivo, 1.5 h. The essentials: as §3
For data set [24], the system named is Hippocampus. In words: Drug uptake in CD-1 mouse hippocampus at 70 uCi, iv followed by compound washout by gamma-counting analysis. The data set is classed as ADME, organism-based. To be noted: in vivo. An outline of the steps: as §4
In data set [25] the test system is Cerebellum. In words: Ratio of clearance in CD-1 mouse cerebellum to clearance in CD-1 mouse other brain tissues at 70 uCi, iv followed by compound washout after 90 mins by gamma-counting analysis. The format is ADME, organism-based. The note with it: in vivo, 1.5 h. An outline of the steps: (§6)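 CD-1 mouse baseline biodistribution after i.v. [18F]radioligand (70 µCi, 8000–12000 mCi/µmol, in 0.2 mL saline), three mice per time point to 90 min. Regional gamma-counting gave %ID/g, and each region was expressed as a ratio to cerebellum.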

The test system of data set [26] is Nucleic Acid. In words: Ratio of drug uptake from hippocampus to cerebellum in CD-1 mouse after 90 mins. The format is ADME, nucleic-acid assay. To be noted: 1.5 h.
Data set [27] deals with Nucleic Acid. Put plainly: Ratio of drug uptake from superior and inferior colliculus to cerebellum in CD-1 mouse after 90 mins. The data set is classed as ADME, nucleic-acid assay. To be noted: 1.5 h. An outline of the steps: as §6
Data set [28] relates to Nucleic Acid. In words: Ratio of drug uptake in cortex to cerebellum in CD-1 mouse by gamma-counting analysis. The note with it: in vivo. The format is ADME, tissue-based.
Data set [29] has as its target T1, Neuronal acetylcholine receptor subunit alpha-7. Put plainly: Displacement of [125I]alpha-bungarotoxin from Sprague-Dawley rat brain alpha7-nAChR after 3 hrs.
Data set [30] has as its system Nucleic Acid. In words: Ratio of drug uptake in cortex to cerebellum in Danish Landrace pig. The data set is classed as ADME, tissue-based, Sus scrofa. To be noted: in vivo.
In data set [31] the target is T1, Neuronal acetylcholine receptor subunit alpha-7. Put plainly: Displacement of [125I]-alpha-BTX from rat alpha7-nAChR after 2 hrs by scintillation counting analysis.
The test system of data set [32] is Nucleic Acid. In words: Ratio of drug uptake in cortex to cerebellum in pig. The data set is classed as ADME, tissue-based, Sus scrofa. The note with it: in vivo.

The values below come from ChEMBL document CHEMBL3232832, “Derivatives of dibenzothiophene for positron emission tomography imaging of α7-nicotinic acetylcholine receptors” (J Med Chem, 2013).

Molecules are shown by their SMILES.

T1 sequence (Q05941 whole entry): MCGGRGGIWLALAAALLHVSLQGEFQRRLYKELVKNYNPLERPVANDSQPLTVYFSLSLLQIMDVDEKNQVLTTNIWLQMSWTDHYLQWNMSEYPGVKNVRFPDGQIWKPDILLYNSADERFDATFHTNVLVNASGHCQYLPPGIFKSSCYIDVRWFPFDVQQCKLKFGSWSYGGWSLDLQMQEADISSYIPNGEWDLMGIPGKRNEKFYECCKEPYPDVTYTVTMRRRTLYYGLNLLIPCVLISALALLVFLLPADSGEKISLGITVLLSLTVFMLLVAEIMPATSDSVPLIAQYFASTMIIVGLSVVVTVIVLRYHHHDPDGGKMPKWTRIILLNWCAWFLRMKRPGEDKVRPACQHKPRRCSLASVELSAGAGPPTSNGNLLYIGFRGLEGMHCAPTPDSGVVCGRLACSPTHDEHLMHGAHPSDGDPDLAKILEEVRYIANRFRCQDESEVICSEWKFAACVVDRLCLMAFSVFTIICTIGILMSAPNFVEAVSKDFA
Chain of Neuronal acetylcholine receptor subunit alpha-7 (Homo sapiens, UniProt P36544) (P36544 whole entry): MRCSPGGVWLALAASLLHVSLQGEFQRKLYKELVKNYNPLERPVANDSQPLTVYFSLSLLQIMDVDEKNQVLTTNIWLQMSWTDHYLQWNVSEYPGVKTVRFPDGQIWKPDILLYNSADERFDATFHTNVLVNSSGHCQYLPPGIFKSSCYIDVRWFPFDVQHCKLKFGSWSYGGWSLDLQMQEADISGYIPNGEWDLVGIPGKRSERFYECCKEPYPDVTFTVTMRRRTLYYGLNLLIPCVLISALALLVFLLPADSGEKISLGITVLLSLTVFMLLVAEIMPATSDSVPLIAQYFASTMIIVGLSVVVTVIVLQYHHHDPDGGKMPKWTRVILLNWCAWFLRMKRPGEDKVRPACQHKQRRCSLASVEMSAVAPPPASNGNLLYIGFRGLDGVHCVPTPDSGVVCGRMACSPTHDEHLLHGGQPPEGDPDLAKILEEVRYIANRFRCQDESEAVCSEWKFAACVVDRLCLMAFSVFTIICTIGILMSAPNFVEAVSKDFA

Turning to `O=S1(=O)c2ccc(I)cc2-c2ccc(N3CCN4CCC3CC4)cc21`, in data set [1], the Ratio Ki came out at 63.
In the case of `[18F]c1ccccc1-c1cnc2c(c1)CC1(CN3CCC1CC3)O2` (stereo unspecified), the inhibitory constant (Ki) turned out to be 3.3 nM in data set [2] and 0.2 nM in data set [3]. Moreover, the Ratio in [4] is on record as 0.8.
As to `[125I]c1occc1-c1cnc2c(c1)CC1(CN3CCC1CC3)O2` (stereo unspecified), the Ratio in data set [5] is listed as 0.6.
In turn, `[11CH3]N1CC2CN(c3ccc4oc5ccccc5c(=O)c4c3)CC2C1` (stereo unspecified) showed a Ki in [3] of 11 nM.
Turning to `O=S1(=O)c2ccccc2-c2c(N3CCN4CCC3CC4)ccc(F)c21`, the Ratio Ki in [1] is 210.
Take `CN1C[C@H]2CN(c3ccc4c(c3)C(=O)c3cc(N5C[C@@H]6CN([11CH3])[C@@H]6C5)ccc3-4)C[C@H]21`: the Ki in data set [6] was 0.092 nM.
In data set [7], `[11CH3]N1CC2CN(c3ccc(-c4ccccc4)nn3)CC2C1` (stereo unspecified) registered a Ki of 10.8 nM. Also, in [4], the Ratio is on record as 0.2.
For the compound `O=S1(=O)c2cc(N3CCN4CCC3CC4)ccc2-c2cccc(F)c21`, the Ratio Ki in [8] stood at 561; in data set [1], 1370.
As for `O=S1(=O)c2ccc([18F])cc2-c2ccc(N3CCN4CCC3CC4)cc21`, the Drug uptake result in data set [9] is given as “Not Active”; in [10], “Not Active”; in [13], “Active”; in [14], “Not Active”; in data set [15], “Active”; in data set [16] it was “Active”. The Drug uptake entry in data set [17] is “Active”; in data set [18] it was “Active”; in data set [19], 80%; in [21], “Active”; in [22], “Active”; in data set [23], “Not Active”. Further, in [24], the Drug uptake result was “Active”. For the same compound, the Ratio was found to be 2 in [11], 4.5 in data set [25], 3.1 in [26] and 2 in data set [27]. For the same compound, the Activity entry in data set [12] and in [20] was “Non-toxic” throughout.
`[11CH3]N1CC2CN(c3ccc(-c4ccc5[nH]ccc5c4)nn3)CC2C1` (stereo unspecified): the Ratio in data set [28] worked out at 0.5. In addition, the affinity in data set [6], expressed as Ki, was 0.24 nM.
`O=S1(=O)c2ccccc2-c2ccc(N3CCN4CCC3CC4)c(F)c21`: in data set [1], the Ratio Ki came out at 66.
For the compound `[11CH3]c1ccc(OC(=O)N2CCN3CCC2CC3)cc1`, the Ratio in data set [4] is listed as 0.6. Moreover, the Ki in data set [29] turned out to be 46 nM.
With `[11CH3]n1cccc1-c1nnc(N2CCN3CCC2CC3)o1`, the Ratio in data set [30] is given as 1. Also, the Ki in data set [2] was 20.4 nM; in data set [31] it was 2.2 nM.
For the compound `O=[11C](Nc1ccc(Br)cc1)OC1CN2CCC1CC2` (stereo unspecified), in data set [4], the Ratio worked out at 0.3.
In the case of `[18F]c1ccc(-c2nnc(N3CCN4CCC3CC4)o2)cc1`, the inhibition constant (Ki) in [2] was 38 nM; in data set [6] it was 11.6 nM. Further, the Ratio is 0.4 in data set [4] and 0.8 in data set [32].
As for `O=S1(=O)c2ccc(F)cc2-c2ccc(N3CCN4CCC3CC4)cc21`, the Ratio Ki was 378 in [8] and 663 in data set [1].
